Experiments:
[1] = molecular target: T1, Trace amine-associated receptor 1 (Rattus norvegicus, UniProt Q923Y9); assay: Antagonist activity at rat TAAR1 assessed as reversal of endogenous beta-PEA effect; type: functional
How it was run: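 cAMP functional assay in vitro measuring reversal of the effect of endogenous agonist beta-PEA; 100% antagonistic efficacy defined as 0% min% stimulation. Residual stimulation by beta-PEA recorded at the maximum test-compound concentration. Values are the average of at least two independent experiments; duplicates typically within a twofold margin.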

[2] = molecular target: Adenosine receptor A1 (Homo sapiens) (UniProt P30542); assay: Displacement of [3H]DPCPX from human recombinant A1 receptor expressed in CHO cells; type: cell-based; conditions: concentration not given here
[3] = molecular target: 5-hydroxytryptamine receptor 1A (Homo sapiens) (UniProt P08908); assay: Displacement of [3H]8-OH-DPAT from human recombinant 5HT1A receptor expressed in HEK293 cells; type: cell-based; conditions: concentration not given here
Rattus norvegicus [4] = species on record: Rattus norvegicus; assay: Displacement of [3H]flunitrazepam from BZD receptor in rat cerebral cortex; type: tissue-based; conditions: concentration not given here
[5] = molecular target: Vasopressin V1a receptor (Homo sapiens) (UniProt P37288); assay: Displacement of [3H]AVP from human recombinant V1a receptor expressed in H recombinant CHO cells; type: cell-based; conditions: concentration not given here
[6] = molecular target: C-C chemokine receptor type 1 (Homo sapiens) (UniProt P32246); assay: Displacement of [125I]MIP-1a from human recombinant CCR1 receptor expressed in HEK293 cells; type: cell-based; conditions: concentration not given here
Rattus norvegicus [7] = species on record: Rattus norvegicus; assay: Inhibition of rat GABA chloride channel at 10 uM
[8] = molecular target: Neuromedin-K receptor (Homo sapiens) (UniProt P29371); assay: Displacement of [3H]SR 142801 from human recombinant NK3 receptor expressed in CHO cells; type: cell-based; conditions: concentration not given here
[9] = molecular target: 5-hydroxytryptamine receptor 5A (Homo sapiens) (UniProt P47898); assay: Displacement of [3H]LSD from human recombinant 5HT5A receptor expressed in CHO cells; type: cell-based; conditions: concentration not given here
[10] = molecular target: Muscarinic acetylcholine receptor M1 (Homo sapiens) (UniProt P11229); assay: Displacement of [3H]pirenzepine from human recombinant muscarinic M1 receptor expressed in CHO cells; type: cell-based; conditions: concentration not given here
[11] = molecular target: Neuropeptide Y receptor type 1 (Homo sapiens) (UniProt P25929); assay: Displacement of [125I]peptide YY from human recombinant Y1 receptor expressed in […] cell; conditions: concentration not given here
[12] = Intrinsic clearance in mouse liver microsomes measured per mg of protein; type: ADME, Microsome
How it was run: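 Intrinsic clearance from in vitro incubation of compound with mouse liver microsomes, expressed per mg microsomal protein.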

[13] = molecular target: Small conductance calcium-activated potassium channel protein 1 (Rattus norvegicus) (UniProt P70606); assay: Displacement of [125I]apamin from SK+Ca channel in rat cerebral cortex; type: tissue-based; conditions: concentration not given here
[14] = molecular target: Sodium-dependent serotonin transporter (Homo sapiens) (UniProt P31645); assay: Inhibition of human serotonin transporter at 10 uM
[15] = molecular target: Adrenergic receptor alpha-2 (Rattus norvegicus) (UniProt P22086+P19328+P22909); assay: Displacement of [3H]RX8210 from alpha2 receptor in rat cerebral cortex; type: tissue-based; conditions: concentration not given here
[16] = molecular target: Trace amine-associated receptor 1 (Mus musculus) (UniProt Q923Y8); assay: Antagonist activity at mouse TAAR1 assessed as residual stimulation by in vitro cAMP functional assay relative to control; set-up: concentration or dose not given beside the values
How it was run: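 Mouse TAAR1 in vitro cAMP functional assay using the endogenous agonist β-PEA. The read-out is the residual β-PEA stimulation remaining at the maximum test-compound concentration. Values are averages of at least two independent experiments.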

[17] = molecular target: Somatostatin receptor (Mus musculus) (UniProt P30935+O08858+P30875+P30873+P49660); assay: Inhibition of mouse somatostatin receptor at 10 uM; type: protein assay
[18] = molecular target: Type-1 angiotensin II receptor (Homo sapiens) (UniProt P30556); assay: Displacement of [125I][Sar1,Ile8]-AT II from human recombinant AT1 receptor expressed in HEK293 cells; type: cell-based; conditions: concentration not given here
[19] = Clearance in mouse at 2.5 mg/kg, iv; type: ADME, organism-based; set-up: dose 2.5 mg/kg, route intravenous; conditions: in vivo
How it was run: (§1)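 Single-dose pharmacokinetics in mice comparing parenteral routes: intravenous at 2.5 mg/kg and intraperitoneal at 5 mg/kg. Plasma concentrations were followed over time. Bioavailability was derived for the ip route, and Cmax was taken from the ip plasma profile.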

[20] = molecular target: Thromboxane A2 receptor (Homo sapiens) (UniProt P21731); assay: Displacement of [3H]SQ 29548 from human recombinant TXA2 receptor expressed in HEK293 cells; type: cell-based; conditions: concentration not given here
[21] = molecular target: D(2) dopamine receptor (Homo sapiens) (UniProt P14416); assay: Displacement of [3H]spiperone from human recombinant dopamine D2S receptor expressed in HEK293 cells; type: cell-based; conditions: concentration not given here
[22] = molecular target: T1, Trace amine-associated receptor 1; assay: Inhibition of rat TAAR1
How it was run: (§2)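 In vitro cAMP functional assay with antagonism read as reversal of the response to the endogenous agonist beta-PEA. Efficacy was scaled so that 100% equals 0% minimum stimulation. Residual beta-PEA stimulation was taken at the highest test-compound concentration. Values are means of at least two independent experiments, with duplicates typically within a twofold margin.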

[23] = molecular target: Beta-1 adrenergic receptor (Homo sapiens) (UniProt P08588); assay: Displacement of [3H](-)CGP 12177 from human recombinant beta1 receptor expressed in HEK293 cells; type: cell-based; conditions: concentration not given here
[24] = molecular target: Kappa-type opioid receptor (Rattus norvegicus) (UniProt P34975); assay: Displacement of [3H]U69593 from rat recombinant kappa opioid receptor expressed in CHO cells; type: cell-based; conditions: concentration not given here
CHO = assay: Displacement of [3H]DADLE from human recombinant delta 2 opioid receptor expressed in CHO cells; type: cell-based; conditions: dose or concentration not given here
[25] = molecular target: Neurotensin receptor type 1 (Homo sapiens) (UniProt P30989); assay: Displacement of [125I]Tyr3-neurotensin from human recombinant NT1 receptor expressed in H recombinant CHO cells; type: cell-based; conditions: concentration not given here
[26] = molecular target: Cholecystokinin receptor type A (Homo sapiens) (UniProt P32238); assay: Inhibition of human cholecystokinin 1 receptor at 10 uM
[27] = molecular target: Adenosine receptor A2a (Homo sapiens) (UniProt P29274); assay: Displacement of [3H]CGS21680 from human recombinant A2A receptor expressed in HEK293 cells; type: cell-based; conditions: concentration not given here
[28] = molecular target: 5-hydroxytryptamine receptor 7 (Homo sapiens) (UniProt P34969); assay: Displacement of [3H]LSD from human recombinant 5HT7 receptor expressed in CHO cells; type: cell-based; conditions: concentration not given here
[29] = Bioavailability in mouse at 5 mg/kg, ip; type: ADME, organism-based; conditions: in vivo; how it was run: as §1
[30] = molecular target: T2, Trace amine-associated receptor 1 (Homo sapiens, UniProt Q96RJ0); assay: Antagonist activity at human TAAR1 assessed as reversal of endogenous beta-PEA effect; type: functional; how it was run: as §2
T2 sequence (Q96RJ0 whole entry): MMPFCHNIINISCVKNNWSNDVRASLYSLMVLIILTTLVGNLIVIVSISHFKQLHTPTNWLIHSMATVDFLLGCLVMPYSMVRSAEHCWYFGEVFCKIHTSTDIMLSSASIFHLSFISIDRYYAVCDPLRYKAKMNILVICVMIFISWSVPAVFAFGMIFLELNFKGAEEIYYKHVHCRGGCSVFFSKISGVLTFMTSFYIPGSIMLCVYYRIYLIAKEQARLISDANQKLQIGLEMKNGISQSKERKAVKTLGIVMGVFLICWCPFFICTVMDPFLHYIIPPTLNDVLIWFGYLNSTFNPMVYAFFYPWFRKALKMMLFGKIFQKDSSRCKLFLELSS

[31] = molecular target: T2, Trace amine-associated receptor 1; assay: Inhibition of human TAAR1; how it was run: as §2

T1 sequence (Q923Y9 whole entry): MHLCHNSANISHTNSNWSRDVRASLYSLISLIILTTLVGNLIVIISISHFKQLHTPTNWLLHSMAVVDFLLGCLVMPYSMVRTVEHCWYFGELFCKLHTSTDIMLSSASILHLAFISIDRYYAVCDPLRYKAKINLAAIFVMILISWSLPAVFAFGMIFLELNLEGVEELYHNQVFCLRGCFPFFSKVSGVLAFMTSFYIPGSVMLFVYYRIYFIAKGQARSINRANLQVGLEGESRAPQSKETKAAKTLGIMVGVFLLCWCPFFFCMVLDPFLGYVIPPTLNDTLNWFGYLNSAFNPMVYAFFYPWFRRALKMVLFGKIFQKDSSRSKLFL
Sequence of Small conductance calcium-activated potassium channel protein 1 (Rattus norvegicus) (P70606 whole entry): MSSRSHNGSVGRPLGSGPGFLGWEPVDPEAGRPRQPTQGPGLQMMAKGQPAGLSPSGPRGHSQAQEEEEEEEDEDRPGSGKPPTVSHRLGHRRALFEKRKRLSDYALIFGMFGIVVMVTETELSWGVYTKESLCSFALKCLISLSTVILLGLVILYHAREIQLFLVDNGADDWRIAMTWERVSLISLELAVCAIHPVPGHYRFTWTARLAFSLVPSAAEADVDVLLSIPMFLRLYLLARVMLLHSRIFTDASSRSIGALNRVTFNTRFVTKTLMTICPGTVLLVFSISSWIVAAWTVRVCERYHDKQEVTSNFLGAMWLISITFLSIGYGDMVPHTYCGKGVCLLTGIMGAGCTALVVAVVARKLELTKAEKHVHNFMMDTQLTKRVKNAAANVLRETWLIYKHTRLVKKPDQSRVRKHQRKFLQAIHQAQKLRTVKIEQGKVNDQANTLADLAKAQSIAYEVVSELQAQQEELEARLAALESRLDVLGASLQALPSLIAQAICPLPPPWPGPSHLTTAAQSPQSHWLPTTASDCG
Sequence of D(2) dopamine receptor (Homo sapiens) (P14416 whole entry): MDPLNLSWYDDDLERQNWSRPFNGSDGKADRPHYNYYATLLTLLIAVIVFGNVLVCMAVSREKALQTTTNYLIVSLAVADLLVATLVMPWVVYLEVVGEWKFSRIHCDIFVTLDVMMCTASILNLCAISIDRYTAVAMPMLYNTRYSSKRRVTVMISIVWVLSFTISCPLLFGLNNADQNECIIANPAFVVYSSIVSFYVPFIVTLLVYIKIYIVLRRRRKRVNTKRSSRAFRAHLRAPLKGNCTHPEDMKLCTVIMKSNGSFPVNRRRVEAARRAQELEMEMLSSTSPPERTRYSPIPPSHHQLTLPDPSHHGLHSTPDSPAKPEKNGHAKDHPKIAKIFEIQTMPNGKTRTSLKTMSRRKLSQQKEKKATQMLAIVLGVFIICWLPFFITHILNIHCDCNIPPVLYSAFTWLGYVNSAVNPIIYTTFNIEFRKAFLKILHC
Sequence of Kappa-type opioid receptor (Rattus norvegicus) (P34975 whole entry): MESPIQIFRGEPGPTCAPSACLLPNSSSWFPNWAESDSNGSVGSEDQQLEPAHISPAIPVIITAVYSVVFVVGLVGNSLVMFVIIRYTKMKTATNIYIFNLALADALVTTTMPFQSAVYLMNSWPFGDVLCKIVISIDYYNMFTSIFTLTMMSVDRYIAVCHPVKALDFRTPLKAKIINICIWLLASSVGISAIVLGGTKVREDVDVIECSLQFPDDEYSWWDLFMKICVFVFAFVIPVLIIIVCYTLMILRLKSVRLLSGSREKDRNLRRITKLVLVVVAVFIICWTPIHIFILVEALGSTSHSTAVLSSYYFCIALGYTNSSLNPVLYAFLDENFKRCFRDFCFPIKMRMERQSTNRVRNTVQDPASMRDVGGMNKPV
Sequence of Trace amine-associated receptor 1 (Mus musculus) (Q923Y8 whole entry): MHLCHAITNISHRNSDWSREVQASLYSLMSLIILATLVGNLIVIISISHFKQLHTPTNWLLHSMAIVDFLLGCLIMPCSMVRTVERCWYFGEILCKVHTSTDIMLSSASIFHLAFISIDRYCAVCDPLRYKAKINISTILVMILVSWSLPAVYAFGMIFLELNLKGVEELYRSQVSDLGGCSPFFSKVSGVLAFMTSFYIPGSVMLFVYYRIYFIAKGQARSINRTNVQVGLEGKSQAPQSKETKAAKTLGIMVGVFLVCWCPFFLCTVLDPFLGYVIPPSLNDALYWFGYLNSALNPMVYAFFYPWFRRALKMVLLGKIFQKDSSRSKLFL
Sequence of Somatostatin receptor (Mus musculus) (P30935 whole entry): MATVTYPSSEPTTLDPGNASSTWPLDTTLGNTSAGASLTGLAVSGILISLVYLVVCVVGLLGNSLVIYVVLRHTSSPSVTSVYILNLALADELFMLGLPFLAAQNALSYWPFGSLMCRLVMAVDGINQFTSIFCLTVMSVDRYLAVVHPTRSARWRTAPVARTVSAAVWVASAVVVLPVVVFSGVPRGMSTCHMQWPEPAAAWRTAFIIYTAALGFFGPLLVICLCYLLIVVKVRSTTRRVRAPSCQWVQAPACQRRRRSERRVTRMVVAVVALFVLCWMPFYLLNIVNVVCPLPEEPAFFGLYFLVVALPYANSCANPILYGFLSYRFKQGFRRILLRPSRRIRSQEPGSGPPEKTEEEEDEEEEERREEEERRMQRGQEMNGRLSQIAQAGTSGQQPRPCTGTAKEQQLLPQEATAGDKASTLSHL
Sequence of Somatostatin receptor (Mus musculus) (O08858 whole entry): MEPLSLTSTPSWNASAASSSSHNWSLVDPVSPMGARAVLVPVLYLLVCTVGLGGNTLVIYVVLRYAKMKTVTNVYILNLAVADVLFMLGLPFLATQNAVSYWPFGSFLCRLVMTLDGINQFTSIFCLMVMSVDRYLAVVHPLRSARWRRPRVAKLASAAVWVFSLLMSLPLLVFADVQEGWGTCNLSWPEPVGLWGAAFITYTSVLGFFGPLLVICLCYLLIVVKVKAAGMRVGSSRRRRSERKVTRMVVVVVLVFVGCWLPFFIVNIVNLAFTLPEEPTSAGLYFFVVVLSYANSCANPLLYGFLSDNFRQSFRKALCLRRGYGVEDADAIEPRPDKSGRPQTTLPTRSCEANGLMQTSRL
Sequence of Somatostatin receptor (Mus musculus) (P30875 whole entry): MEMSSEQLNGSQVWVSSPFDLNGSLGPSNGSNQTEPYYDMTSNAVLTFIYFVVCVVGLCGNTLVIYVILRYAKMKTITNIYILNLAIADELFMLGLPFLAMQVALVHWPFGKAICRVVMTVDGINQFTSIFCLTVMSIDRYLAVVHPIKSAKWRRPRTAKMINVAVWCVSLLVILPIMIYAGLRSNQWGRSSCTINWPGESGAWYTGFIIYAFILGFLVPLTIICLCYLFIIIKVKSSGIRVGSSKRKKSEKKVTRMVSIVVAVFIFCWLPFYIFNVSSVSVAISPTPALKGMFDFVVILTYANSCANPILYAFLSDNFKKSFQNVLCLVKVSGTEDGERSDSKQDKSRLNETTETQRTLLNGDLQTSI
Sequence of Somatostatin receptor (Mus musculus) (P30873 whole entry): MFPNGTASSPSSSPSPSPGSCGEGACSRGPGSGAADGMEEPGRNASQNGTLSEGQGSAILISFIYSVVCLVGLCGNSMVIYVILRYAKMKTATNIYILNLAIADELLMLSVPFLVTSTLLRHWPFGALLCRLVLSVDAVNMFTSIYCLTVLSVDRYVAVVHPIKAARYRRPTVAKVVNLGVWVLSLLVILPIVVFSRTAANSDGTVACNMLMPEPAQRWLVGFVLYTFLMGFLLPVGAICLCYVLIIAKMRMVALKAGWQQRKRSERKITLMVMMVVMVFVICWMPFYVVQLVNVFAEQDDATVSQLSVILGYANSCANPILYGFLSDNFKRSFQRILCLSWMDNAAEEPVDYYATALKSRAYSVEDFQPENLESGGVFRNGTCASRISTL
Sequence of Somatostatin receptor (Mus musculus) (P49660 with tags, fused parts or gaps): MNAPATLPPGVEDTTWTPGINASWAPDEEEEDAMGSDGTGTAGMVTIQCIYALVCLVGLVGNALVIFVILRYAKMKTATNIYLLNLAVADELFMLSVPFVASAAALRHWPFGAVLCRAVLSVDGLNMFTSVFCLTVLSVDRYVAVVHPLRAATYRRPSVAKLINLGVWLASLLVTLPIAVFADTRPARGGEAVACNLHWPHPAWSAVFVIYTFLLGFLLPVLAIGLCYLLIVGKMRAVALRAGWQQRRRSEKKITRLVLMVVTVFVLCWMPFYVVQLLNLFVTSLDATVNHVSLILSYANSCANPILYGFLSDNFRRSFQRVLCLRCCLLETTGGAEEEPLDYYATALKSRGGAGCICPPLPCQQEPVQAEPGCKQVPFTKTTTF
Sequence of Neuromedin-K receptor (Homo sapiens) (P29371 whole entry): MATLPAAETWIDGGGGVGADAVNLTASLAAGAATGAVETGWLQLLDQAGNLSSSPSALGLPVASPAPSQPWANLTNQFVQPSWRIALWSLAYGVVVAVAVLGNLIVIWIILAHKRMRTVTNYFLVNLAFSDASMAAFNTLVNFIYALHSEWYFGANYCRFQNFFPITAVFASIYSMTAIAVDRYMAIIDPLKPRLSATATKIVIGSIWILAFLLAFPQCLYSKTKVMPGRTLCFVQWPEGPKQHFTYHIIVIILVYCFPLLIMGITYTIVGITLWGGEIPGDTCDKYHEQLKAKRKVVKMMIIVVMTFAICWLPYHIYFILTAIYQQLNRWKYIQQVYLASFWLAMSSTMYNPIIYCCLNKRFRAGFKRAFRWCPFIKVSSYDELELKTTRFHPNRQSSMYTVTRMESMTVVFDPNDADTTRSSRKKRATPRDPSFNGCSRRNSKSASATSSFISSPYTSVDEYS
Sequence of Thromboxane A2 receptor (Homo sapiens) (P21731 whole entry): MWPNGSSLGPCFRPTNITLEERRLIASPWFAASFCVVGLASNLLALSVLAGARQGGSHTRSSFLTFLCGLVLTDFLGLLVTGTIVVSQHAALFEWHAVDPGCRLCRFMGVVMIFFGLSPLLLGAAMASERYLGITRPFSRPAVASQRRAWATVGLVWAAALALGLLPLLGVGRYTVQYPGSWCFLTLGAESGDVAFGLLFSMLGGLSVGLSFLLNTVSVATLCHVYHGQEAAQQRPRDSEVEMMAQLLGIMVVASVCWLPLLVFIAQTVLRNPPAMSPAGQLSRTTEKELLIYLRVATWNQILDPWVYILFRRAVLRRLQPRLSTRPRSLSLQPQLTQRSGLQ

For `CCOc1cccc(NC(=O)c2ccc(N3CCCC3)c(C(F)(F)F)c2)c1`, which IC50 [1] is on record?
Its IC50 is 4.54 µM.

What about the inhibition [2] of the same compound?
Its inhibition is 50%.

What about the inhibition [3] of the same compound?
The inhibition was 4%.

What about the inhibition (Rattus norvegicus [4]) of the same compound?
Its inhibition is -8%.

And the inhibition [5]?
Its inhibition is 9%.

And the inhibition [6]?
Its inhibition is 0%.

And the inhibition (Rattus norvegicus [7])?
The inhibition was 63%.

And the inhibition [8]?
The inhibition was 22%.

What about the inhibition [9] of the same compound?
The inhibition was 21%.

What about the inhibition [10] of the same compound?
Its inhibition is 4%.

What about the inhibition [11] of the same compound?
The inhibition was 4%.

What about the clearance [12] of the same compound?
The clearance was 109 µL/min/mg.

What about the inhibition [13] of the same compound?
Its inhibition is 0%.

And the inhibition [14]?
The inhibition was -7%.

What about the inhibition [15] of the same compound?
Its inhibition is 23%.

What about the Activity [16] of the same compound?
The Activity was -12%.

What about the inhibition [17] of the same compound?
Its inhibition is 7%.

What about the inhibition [18] of the same compound?
The inhibition was 5%.

What about the clearance [19] of the same compound?
Its clearance is 87 mL/min/kg.

What about the inhibition [20] of the same compound?
Its inhibition is 8%.

What about the inhibition [21] of the same compound?
Its inhibition is 9%.

And the Ki [22]?
Its Ki is 0.942 µM.

And the inhibition [23]?
Its inhibition is 4%.

And the inhibition [24]?
Its inhibition is 33%.

What about the inhibition (CHO) of the same compound?
The inhibition was 28%.

What about the inhibition [25] of the same compound?
The inhibition was -5%.

And the inhibition [26]?
The inhibition was 57%.

And the inhibition [27]?
Its inhibition is 13%.

And the inhibition [28]?
The inhibition was 10%.

And the bioavailability [29]?
Its bioavailability is 74%.

What about the IC50 [30] of the same compound?
Its IC50 is 7.49 µM.

And the Ki [31]?
Its Ki is greater than 5 µM.
